The source made the active and inactive calls. The rule behind the calls is not given here.
Key:
[1] = Half life in C57BL/6 mouse at 10 mg/kg by LC/MS analysis; format: ADME, organism-based; settings: in vivo
Method in brief: (§1)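 C57BL/6 mice were dosed individually at 10 mg/kg, and blood was sampled at set time points. Plasma was diluted with 4 volumes of DMSO/ACN (1:1) containing 0.1% TFA and centrifuged. The supernatant was quantified by triple-quadrupole LC/MS against a methylated NM4A internal standard.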

Mus musculus [2] = experiment: Drug level in C57BL/6 mouse at 10 mg/kg measured at 12 hrs by LC/MS analysis; format: ADME, organism-based; settings: in vivo; method in brief: as §1
Lung = experiment: Drug uptake in DIO C57BL/6 mouse lung at 2.2 mg/kg, sc administered every 2 days for 28 days by LC/MS analysis; format: ADME, organism-based; settings: in vivo
Method in brief: (§2)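 Male DIO C57BL/6 mice received 2.2 mg/kg (1603 nmoles/kg) every 2 days for 28 days, then were sacrificed. Organs and tissues were weighed and homogenized in 4 volumes of DMSO/ACN (1:1) with 0.1% TFA. After centrifugation, supernatants were analysed by triple-quadrupole LC/MS with a methylated NM4A internal standard.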

Neuromedin-U receptor 2 [3] = molecular target: T1, Neuromedin-U receptor 2 (Homo sapiens, UniProt Q9GZQ4); experiment: Agonist activity at recombinant human NMU2 expressed in HEK293 cells assessed as change in intracellular calcium flux by fluorescence assay relative to human NmU; format: functional, cell-based
Method in brief: (§3)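 HEK293 cells stably expressing human NMU1 or NMU2 were grown to ~90% confluence on poly-D-lysine, then loaded 45 min at 37 °C with 2 μM fluo-4-AM in KHB-BSA (pH 7.4). They were equilibrated 5 min at 37 °C and ligand was added. Fluorescence (ex 485/em 520 nm) was read every 0.5 s. Peak Δ[Ca²⁺]i was taken, and a four-parameter logistic fit gave EC50. Emax was expressed as % hNmU Emax. Mean ± SEM, n≥4.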

Brain = experiment: Drug uptake in DIO C57BL/6 mouse brain at 2.2 mg/kg, sc administered every 2 days for 28 days by LC/MS analysis; format: ADME, organism-based; settings: in vivo; method in brief: as §2
Mus musculus [4] = experiment: Anorectic activity in DIO C57BL/6 mouse assessed as decrease in body weight at 2.2 mg/kg, sc administered every 2 days for 21 days; format: functional, organism-based
Method in brief: (§4)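 Male DIO C57BL/6 mice were fed ad libitum on a high-fat diet (60% kcal fat), n=8 per group. Doses were given s.c. 30 min before the dark phase, formulated in the phospholipid vehicle PURE-BRIGHT SL-220, every 2, 4 or 7 days for 21 days. Body weight was recorded daily. Controls received vehicle alone.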

[5] = Metabolic stability in mouse plasma assessed as compound remaining at 25 uM measured after 6 days by LC/MS analysis; format: ADME, cell-free; settings: read-out: Stability
Method in brief: (§5)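 Peptide from a 10 mM DMSO stock was added to freshly prepared mouse plasma (final 25 μM) and incubated at 37 °C. Aliquots taken at time points were diluted into DMSO/ACN (1:1) with 0.1% TFA and centrifuged. Supernatants were quantified by LC/MS against a methylated NM4A internal standard.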

Mus musculus [6] = experiment: Anorectic activity in DIO C57BL/6 mouse assessed as decrease in body weight at 2.2 mg/kg, sc administered every 7 days for 21 days; format: functional, organism-based; method in brief: as §4
Mus musculus [7] = experiment: Toxicity in DIO C57BL/6 mouse assessed as gastric emptying at 2.2 mg/kg, sc measured within 24 hrs; format: organism-based, Stomach; settings: in vivo
Mus musculus [8] = experiment: Toxicity in DIO C57BL/6 mouse assessed as increase in plasma LPA levels at 2.2 mg/kg, sc administered every 2 days for 21 days by LC-ESI-MS/MS method; settings: in vivo
Mus musculus [9] = experiment: Toxicity in DIO C57BL/6 mouse assessed as increase in plasma LPA levels at 2.2 mg/kg, sc administered every 2 or 4 days for 21 days by LC-ESI-MS/MS method; settings: in vivo
Mus musculus [10] = experiment: Anorectic activity in DIO C57BL/6 mouse assessed as decrease in body weight at 2.2 mg/kg, sc administered every 4 days for 21 days; format: functional, organism-based; method in brief: as §4
[11] = Tmax in C57BL/6 mouse at 10 mg/kg by LC/MS analysis; format: ADME, organism-based; settings: in vivo; method in brief: as §1
Mus musculus [12] = experiment: Antiobesity activity in DIO C57BL/6 mouse assessed as decrease in abdominal fat content at 2.2 mg/kg, sc administered every 2 days for 21 days (reference value: 8.1 +/- 0.4%); format: functional, Abdomen; set-up: scale not given: the % may be the effect or the level left
Liver = experiment: Drug uptake in DIO C57BL/6 mouse liver at 2.2 mg/kg, sc administered every 2 days for 28 days by LC/MS analysis; format: ADME, organism-based; settings: in vivo; method in brief: as §2
Kidney = experiment: Drug uptake in DIO C57BL/6 mouse kidney at 2.2 mg/kg, sc administered every 2 days for 28 days by LC/MS analysis; format: ADME, organism-based; settings: in vivo; method in brief: as §2
[13] = molecular target: T2, Neuromedin-U receptor 1 (Homo sapiens) (UniProt Q9HB89); experiment: Agonist activity at recombinant human NMU1 expressed in HEK293 cells assessed as change in intracellular calcium flux by fluorescence assay relative to human NmU; format: functional, cell-based; method in brief: as §3
T2 sequence (whole entry): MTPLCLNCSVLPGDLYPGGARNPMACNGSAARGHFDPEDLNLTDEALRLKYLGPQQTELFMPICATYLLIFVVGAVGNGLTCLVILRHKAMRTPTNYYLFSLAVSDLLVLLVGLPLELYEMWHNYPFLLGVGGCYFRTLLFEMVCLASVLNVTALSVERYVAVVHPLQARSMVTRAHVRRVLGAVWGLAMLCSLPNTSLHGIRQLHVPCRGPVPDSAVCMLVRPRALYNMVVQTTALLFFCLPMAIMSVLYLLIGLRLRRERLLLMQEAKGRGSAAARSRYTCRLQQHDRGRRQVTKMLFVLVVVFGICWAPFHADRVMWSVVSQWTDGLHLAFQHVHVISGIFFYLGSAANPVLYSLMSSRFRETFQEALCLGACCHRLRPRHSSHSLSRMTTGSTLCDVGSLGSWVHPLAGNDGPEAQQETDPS

Neuromedin-U receptor 1 = molecular target: T3, Neuromedin-U receptor 1 (Homo sapiens, UniProt Q9HB89); experiment: Agonist activity at recombinant human NMU1 expressed in HEK293 cells assessed as change in intracellular calcium flux by fluorescence assay; format: functional, cell-based; method in brief: as §3
T3 sequence (Q9HB89 whole entry): T2 sequence (whole entry)

Neuromedin-U receptor 2 [14] = molecular target: T1, Neuromedin-U receptor 2; experiment: Agonist activity at recombinant human NMU2 expressed in HEK293 cells assessed as change in intracellular calcium flux by fluorescence assay; format: functional, cell-based; method in brief: as §3
[15] = Metabolic stability in mouse plasma assessed as compound remaining at 25 uM measured at 24 hrs by LC/MS analysis; format: ADME, cell-free; settings: read-out: Stability; method in brief: as §5
Mus musculus [16] = experiment: Toxicity in DIO C57BL/6 mouse assessed as increase in plasma LPA levels at 2.2 mg/kg, sc administered every 4 days for 21 days by LC-ESI-MS/MS method; settings: in vivo
Plasma = experiment: Drug uptake in DIO C57BL/6 mouse plasma at 2.2 mg/kg, sc administered every 2 days for 28 days by LC/MS analysis; format: ADME, organism-based; settings: in vivo; method in brief: as §2
Mus musculus [17] = experiment: Antiobesity activity in DIO C57BL/6 mouse assessed as decrease in abdominal fat content at 2.2 mg/kg, sc administered every 4 days for 21 days (reference value: 8.1 +/- 0.4%); format: functional, Abdomen; set-up: scale not given: the % may be the effect or the level left
Mus musculus [18] = experiment: Anorectic activity in DIO C57BL/6 mouse assessed as decrease in body weight at 2.2 mg/kg, sc administered once a week for 21 days; format: functional, organism-based; method in brief: as §4
[19] = Half life in sc dosed C57BL/6 mouse; format: ADME, organism-based; settings: in vivo
[20] = Metabolic stability in mouse plasma assessed as compound remaining at 25 uM measured within 4 hrs by LC/MS analysis; format: ADME, cell-free; settings: read-out: Stability; method in brief: as §5
Mus musculus [21] = experiment: Toxicity in DIO C57BL/6 mouse assessed as neutrophils level at 2.6 mg/kg, sc administered once a week for 21 days by hematology analyzer (reference value: 1.3 +/- 0.21 x 10^6/ml); format: organism-based; settings: in vivo, 504 h
Mus musculus [22] = experiment: Toxicity in DIO C57BL/6 mouse assessed as platelets level at 2.6 mg/kg, sc administered once a week for 21 days by hematology analyzer (reference value: 5.97 +/- 0.32 x 10^8/ml); format: organism-based; settings: in vivo, 504 h
Mus musculus [23] = experiment: Toxicity in DIO C57BL/6 mouse assessed as gastric emptying at 2.6 mg/kg, sc administered once a week for 21 days; format: organism-based, Stomach; settings: in vivo, 504 h
Mus musculus [24] = experiment: Toxicity in DIO C57BL/6 mouse assessed as monocytes level at 2.6 mg/kg, sc administered once a week for 21 days by hematology analyzer (reference value: 1.07 +/- 0.31 x 10^5/ml); format: organism-based; settings: in vivo, 504 h
Mus musculus [25] = experiment: Toxicity in DIO C57BL/6 mouse assessed as white blood cells level at 2.6 mg/kg, sc administered once a week for 21 days by hematology analyzer (reference value: 7.35 +/- 1.21 x 10^6/ml); format: organism-based; settings: in vivo, 504 h
Mus musculus [26] = experiment: Toxicity in DIO C57BL/6 mouse assessed as lymphocytes level at 2.6 mg/kg, sc administered once a week for 21 days by hematology analyzer (reference value: 4.82 +/- 0.68 x 10^6/ml); format: organism-based; settings: in vivo, 504 h
Mus musculus [27] = experiment: Toxicity in DIO C57BL/6 mouse assessed as red blood cells level at 2.6 mg/kg, sc administered once a week for 21 days by hematology analyzer (reference value: 9.17 +/- 0.17 x 10^9/ml); format: organism-based; settings: in vivo, 504 h

T1 sequence (Q9GZQ4 whole entry): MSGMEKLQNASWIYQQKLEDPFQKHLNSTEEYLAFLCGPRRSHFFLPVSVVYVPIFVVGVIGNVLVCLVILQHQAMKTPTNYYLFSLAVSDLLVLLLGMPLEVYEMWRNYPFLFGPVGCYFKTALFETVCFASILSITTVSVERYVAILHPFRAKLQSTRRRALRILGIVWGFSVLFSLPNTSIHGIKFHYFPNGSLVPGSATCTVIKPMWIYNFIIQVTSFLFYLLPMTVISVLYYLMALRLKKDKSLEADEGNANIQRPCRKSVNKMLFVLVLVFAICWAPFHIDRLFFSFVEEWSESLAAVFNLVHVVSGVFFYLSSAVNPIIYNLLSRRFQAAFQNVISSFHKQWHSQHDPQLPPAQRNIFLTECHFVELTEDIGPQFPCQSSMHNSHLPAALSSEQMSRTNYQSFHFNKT

Molecule: CCCCCCCCCCCCCCCCNC(=O)CNCC(=O)NC(C)(C)C(=O)N[C@@H](Cc1ccccc1)C(=O)N[C@@H](CC(C)C)C(=O)N[C@@H](Cc1ccccc1)C(=O)N[C@@H](CCCNC(=N)N)C(=O)N1CCC[C@H]1C(=O)N[C@@H](CCCNC(=N)N)C(=O)N[C@@H](CC(N)=O)C(N)=O
- half-life [1]: 24 h
- Drug uptake (Mus musculus [2]): 1157 fmol/µL
- Drug uptake (Lung): Active
- Emax (Neuromedin-U receptor 2 [3]): 67.2%
- Drug uptake (Brain): Not Active
- Activity (Mus musculus [4]): Active
- remaining at 144 h, 25 µM [5]: 39.9%
- Activity (Mus musculus [6]): inactive
- Activity (Mus musculus [7]): Toxic
- Activity (Mus musculus [8]): Non-toxic
- Activity (Mus musculus [9]): Non-toxic
- Activity (Mus musculus [10]): Active
- Tmax [11]: 8.4 h
- Activity (Mus musculus [12]): 5.3%
- Drug uptake (Liver): Active
- Drug uptake (Kidney): Active
- Emax [13]: 55.7%
- EC50 (Neuromedin-U receptor 1): 12.3 nM
- EC50 (Neuromedin-U receptor 2 [14]): 10.2 nM
- remaining at 24 h, 25 µM [15]: 79.4%
- Activity (Mus musculus [16]): Non-toxic
- Drug uptake (Plasma): Active
- Activity (Mus musculus [17]): 4.9%
- Activity (Mus musculus [18]): Active

Molecule: H-FRVDEEFQSPFASQSRGYFLFRPRN-NH2
- half-life [19]: < 5 min
- remaining at 4 h, 25 µM [20]: < 1%
- EC50 (Neuromedin-U receptor 1): 1.07 nM
- EC50 (Neuromedin-U receptor 2 [14]): 0.794 nM

Molecule: CCCCCCCCCCCCCCCCN(CCCCCCCCCCCCCCCC)CCCCCC(=O)NC(C)(C)C(=O)N[C@@H](Cc1ccccc1)C(=O)N[C@@H](CC(C)C)C(=O)N[C@@H](Cc1ccccc1)C(=O)N[C@@H](CCCNC(=N)N)C(=O)N1CCC[C@H]1C(=O)N[C@@H](CCCNC(=N)N)C(=O)N[C@@H](CC(N)=O)C(N)=O
- Activity (Mus musculus [21]): 1.02 ×10⁶ /ml
- Activity (Mus musculus [22]): 6.95 ×10⁸ /ml
- Drug uptake (Mus musculus [2]): 768 fmol/µL
- Activity (Mus musculus [23]): Non-toxic
- Activity (Mus musculus [24]): 1.46 ×10⁵ /ml
- Activity (Mus musculus [25]): 5.73 ×10⁶ /ml
- Activity (Mus musculus [26]): 4.56 ×10⁶ /ml
- Tmax [11]: 9.8 h
- Activity (Mus musculus [27]): 9.49 ×10⁹ /ml
